Assay results from ChEMBL document CHEMBL3393046, “Conformationally-locked N-glycosides: exploiting long-range non-glycone interactions in the design of pharmacological chaperones for Gaucher disease” (Eur J Med Chem, 2015).
Calls of active or inactive are those of the source. No cut-off for these calls is given here.

Assays:
Aspergillus niger = assay: Inhibition of Aspergillus niger amyloglucosidase at 2 mM incubated for 10 to 30 mins by spectrophotometry
In short: (§1)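 Reaction started by adding enzyme to substrate, without or with various inhibitor concentrations, in phosphate or phosphate-citrate buffer (α/β-mannosidase, amyloglucosidase) at each enzyme's optimal pH. Incubation 10–30 min at 37 °C (55 °C for amyloglucosidase), timed for 10–20% conversion. Stopped with 1 M Na₂CO₃, or for trehalase by heating then GLC-Trinder. Absorbance 405 nm (trehalase 492 nm). Approximate Ki from fixed substrate near Km.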

Saccharomyces cerevisiae = assay: Inhibition of yeast isomaltase at 2 mM incubated for 10 to 30 mins by spectrophotometry; in short: as §1
[1] = target: Beta-galactosidase (Escherichia coli K-12) (UniProt P00722); assay: Inhibition of Escherichia coli beta-galactosidase at 2 mM incubated for 10 to 30 mins using o-nitrophenyl beta-D-galactopyranoside substrate by spectrophotometry; in short: as §1
Chain of Beta-galactosidase (Escherichia coli K-12) (P00722 whole entry): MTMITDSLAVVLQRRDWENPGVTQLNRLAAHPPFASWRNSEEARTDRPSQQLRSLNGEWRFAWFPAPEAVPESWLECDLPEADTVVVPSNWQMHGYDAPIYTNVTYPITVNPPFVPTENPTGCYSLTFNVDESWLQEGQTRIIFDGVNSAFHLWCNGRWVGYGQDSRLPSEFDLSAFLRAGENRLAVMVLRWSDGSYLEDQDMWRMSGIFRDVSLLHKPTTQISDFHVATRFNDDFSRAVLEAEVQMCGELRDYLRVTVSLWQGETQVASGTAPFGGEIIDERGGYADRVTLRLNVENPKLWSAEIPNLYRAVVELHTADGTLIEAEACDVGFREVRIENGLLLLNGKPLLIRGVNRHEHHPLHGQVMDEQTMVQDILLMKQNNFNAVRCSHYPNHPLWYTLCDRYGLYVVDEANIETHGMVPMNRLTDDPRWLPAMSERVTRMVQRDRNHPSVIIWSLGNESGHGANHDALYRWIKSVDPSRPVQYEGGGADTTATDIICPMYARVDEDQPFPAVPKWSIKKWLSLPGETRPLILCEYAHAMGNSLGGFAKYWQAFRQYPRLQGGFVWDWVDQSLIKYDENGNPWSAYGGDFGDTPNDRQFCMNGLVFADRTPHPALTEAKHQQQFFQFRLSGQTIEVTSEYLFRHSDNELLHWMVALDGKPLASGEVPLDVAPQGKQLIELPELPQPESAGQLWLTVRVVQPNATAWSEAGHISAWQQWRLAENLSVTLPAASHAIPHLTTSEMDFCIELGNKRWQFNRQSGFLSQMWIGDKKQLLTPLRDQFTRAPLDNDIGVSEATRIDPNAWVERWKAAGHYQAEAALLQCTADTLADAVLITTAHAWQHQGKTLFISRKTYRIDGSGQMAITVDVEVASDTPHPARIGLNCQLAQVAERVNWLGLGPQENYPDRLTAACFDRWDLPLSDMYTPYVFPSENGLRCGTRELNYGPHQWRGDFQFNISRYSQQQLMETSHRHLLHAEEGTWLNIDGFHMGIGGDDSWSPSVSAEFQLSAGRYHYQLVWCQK

Penicillium decumbens = assay: Inhibition of Penicillium decumbens naringinase at 2 mM incubated for 10 to 30 mins using substrate by spectrophotometry; in short: as §1
Saccharomyces bayanus = assay: Inhibition of yeast alpha-glucosidase at 2 mM incubated for 10 to 30 mins using p-nitrophenyl alpha-D-glycopyranoside substrate by spectrophotometry; in short: as §1
Helix pomatia = assay: Inhibition of Helix pomatia beta-mannosidase at 2 mM incubated for 10 to 30 mins using substrate by spectrophotometry; in short: as §1
[2] = target: T1, Alpha-mannosidase (Canavalia ensiformis) (UniProt C0HJB3); assay: Inhibition of jack bean alpha-mannosidase at 2 mM incubated for 10 to 30 mins by spectrophotometry; in short: as §1
T1 sequence (whole entry): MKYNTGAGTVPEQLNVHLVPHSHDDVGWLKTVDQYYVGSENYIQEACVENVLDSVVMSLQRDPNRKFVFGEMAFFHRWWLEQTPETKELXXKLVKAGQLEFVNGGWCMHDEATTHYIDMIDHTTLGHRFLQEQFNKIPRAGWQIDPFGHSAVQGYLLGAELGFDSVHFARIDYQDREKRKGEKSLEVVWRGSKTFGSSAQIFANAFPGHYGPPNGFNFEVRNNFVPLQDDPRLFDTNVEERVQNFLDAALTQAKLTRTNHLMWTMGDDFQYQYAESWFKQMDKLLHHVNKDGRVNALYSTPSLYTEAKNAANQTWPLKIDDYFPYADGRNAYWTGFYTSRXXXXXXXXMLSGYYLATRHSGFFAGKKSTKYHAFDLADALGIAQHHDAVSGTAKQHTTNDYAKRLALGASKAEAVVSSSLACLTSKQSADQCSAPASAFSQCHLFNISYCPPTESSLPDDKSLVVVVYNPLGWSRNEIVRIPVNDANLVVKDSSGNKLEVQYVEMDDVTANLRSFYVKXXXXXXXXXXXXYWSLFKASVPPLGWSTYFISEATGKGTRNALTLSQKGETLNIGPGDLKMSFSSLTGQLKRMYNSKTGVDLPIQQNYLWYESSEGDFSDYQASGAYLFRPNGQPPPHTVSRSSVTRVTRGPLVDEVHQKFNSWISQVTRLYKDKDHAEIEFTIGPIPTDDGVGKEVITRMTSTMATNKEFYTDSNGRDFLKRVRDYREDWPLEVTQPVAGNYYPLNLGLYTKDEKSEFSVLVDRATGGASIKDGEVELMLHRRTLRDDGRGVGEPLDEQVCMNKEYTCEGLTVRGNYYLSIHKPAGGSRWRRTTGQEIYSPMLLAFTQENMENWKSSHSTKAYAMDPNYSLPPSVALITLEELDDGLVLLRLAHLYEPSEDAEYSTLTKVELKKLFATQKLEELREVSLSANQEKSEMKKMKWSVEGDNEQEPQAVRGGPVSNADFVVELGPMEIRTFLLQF

Prunus dulcis = assay: Inhibition of almonds beta-glucosidase at 2 mM incubated for 10 to 30 mins using p-nitrophenyl beta-D-glycopyranoside substrate by spectrophotometry; in short: as §1
[3] = target: T2, Beta-galactosidase (Homo sapiens) (UniProt P16278); assay: Inhibition of beta-galactosidase (unknown origin) by spectrophotometry
T2 sequence (whole entry): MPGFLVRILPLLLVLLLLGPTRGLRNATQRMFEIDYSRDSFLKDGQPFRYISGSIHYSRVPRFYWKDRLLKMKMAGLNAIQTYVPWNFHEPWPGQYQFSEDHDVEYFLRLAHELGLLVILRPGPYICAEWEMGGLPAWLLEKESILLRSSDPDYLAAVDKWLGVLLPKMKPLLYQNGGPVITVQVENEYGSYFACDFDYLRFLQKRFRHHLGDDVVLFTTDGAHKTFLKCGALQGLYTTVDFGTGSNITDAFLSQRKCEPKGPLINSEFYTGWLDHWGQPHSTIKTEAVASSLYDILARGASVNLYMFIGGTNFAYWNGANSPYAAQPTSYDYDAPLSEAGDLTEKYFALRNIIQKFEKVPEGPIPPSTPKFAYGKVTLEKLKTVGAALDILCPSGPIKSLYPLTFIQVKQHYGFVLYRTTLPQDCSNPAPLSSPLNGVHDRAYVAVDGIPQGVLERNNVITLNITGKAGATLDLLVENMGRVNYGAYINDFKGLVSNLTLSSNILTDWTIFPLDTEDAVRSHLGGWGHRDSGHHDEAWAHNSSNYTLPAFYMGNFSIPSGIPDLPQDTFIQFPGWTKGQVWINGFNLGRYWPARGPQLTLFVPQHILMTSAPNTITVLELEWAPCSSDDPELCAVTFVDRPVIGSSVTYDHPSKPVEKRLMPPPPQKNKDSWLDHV

[4] = target: T3, Lysosomal acid glucosylceramidase (Homo sapiens, UniProt P04062); assay: Inhibition of human beta-glucocerebrosidase at pH 5.0 by spectrophotometry
T3 sequence (P04062 whole entry): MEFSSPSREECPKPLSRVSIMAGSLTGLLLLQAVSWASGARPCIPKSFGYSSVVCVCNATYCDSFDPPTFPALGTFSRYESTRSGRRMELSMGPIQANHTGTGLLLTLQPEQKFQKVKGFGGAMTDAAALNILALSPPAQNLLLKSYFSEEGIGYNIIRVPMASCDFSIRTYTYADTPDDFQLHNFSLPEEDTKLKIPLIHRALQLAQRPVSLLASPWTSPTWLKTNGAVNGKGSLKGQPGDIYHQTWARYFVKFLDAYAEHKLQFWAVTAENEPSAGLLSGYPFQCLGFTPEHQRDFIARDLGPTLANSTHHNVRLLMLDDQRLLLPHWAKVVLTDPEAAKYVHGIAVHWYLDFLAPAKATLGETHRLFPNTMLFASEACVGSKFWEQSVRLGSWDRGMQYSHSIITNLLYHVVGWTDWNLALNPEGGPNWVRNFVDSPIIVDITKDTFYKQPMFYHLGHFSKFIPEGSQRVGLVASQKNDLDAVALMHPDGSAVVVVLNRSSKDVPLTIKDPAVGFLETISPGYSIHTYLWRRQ

[5] = target: T3, Lysosomal acid glucosylceramidase; assay: Inhibition of human beta-glucocerebrosidase at pH 7.0 by spectrophotometry
Homo sapiens = species: Homo sapiens; assay: Inhibition of alpha-galactosidase (unknown origin) by spectrophotometry

inhibition (Aspergillus niger)	inhibition (Saccharomyces cerevisiae)	inhibition [1]	inhibition (Penicillium decumbens)	inhibition (Saccharomyces bayanus)	inhibition (Helix pomatia)	inhibition [2]	inhibition (Prunus dulcis)	inhibition [3]	IC50 [4]	IC50 [5]	inhibition (Homo sapiens)	IC50 ([4]; read-out: IC50) [µM]	IC50 ([5]; read-out: IC50) [µM]	SMILES
inactive	inactive	inactive	inactive	inactive	inactive	inactive	inactive	inactive	Not Active	Not Active	inactive			OC[C@H]1O[C@@H]2N=C(SCCCCCCCCCCCCCCCCSC3=N[C@H]4O[C@H](CO)[C@@H](O)[C@H](O)[C@H]4O3)O[C@@H]2[C@@H](O)[C@@H]1O
inactive	inactive	inactive	inactive	inactive	inactive	inactive	inactive	inactive			inactive	27	3.9	OC[C@H]1O[C@@H]2N=C(SCCCCCCCCCCCCCCCCF)O[C@@H]2[C@@H](O)[C@@H]1O
inactive	inactive	inactive	inactive	inactive	inactive	inactive	inactive	inactive			inactive	300	33	COC(=O)CCCCCCCCCCCCCCCSC1=N[C@H]2O[C@H](CO)[C@@H](O)[C@H](O)[C@H]2O1
inactive	inactive	inactive	inactive	inactive	inactive	inactive	inactive	inactive	Not Active	Not Active	inactive			OCCCCCCCCCCCCCCCCSC1=N[C@H]2O[C@H](CO)[C@H](O)[C@H](O)[C@H]2O1
